From ChEMBL document CHEMBL4373675, “Derivatisation of parthenolide to address chemoresistant chronic lymphocytic leukaemia” (Medchemcomm, 2019)
Active and inactive are the calls of the source. The rule behind the calls is not given here.

Columns and labels:
[1] = Intrinsic clearance in mouse hepatocytes assessed as per million cells; format: ADME, cell-based, Hepatocyte; details: read-out: CLH
In short: (§1)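 Metabolic stability was measured in mouse hepatocytes. Intrinsic clearance is given in µL min⁻¹ per million cells, alongside half-life in min.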

[2] = AUC (0 to infinity) in mouse at 1 mg/kg, iv; format: ADME, organism-based; parameters: dose 1 mg/kg, route intravenous, time infinity; details: in vivo
[3] = system: MEC1; experiment: Antiproliferative activity against human MEC1 cells assessed as cell death in presence of ROS scavenger N-acetyl-L-cysteine by alamar blue assay; format: functional, cell-based
In short: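 MEC1 CLL cells (ATCC; carry mutated p53) were pretreated with N-acetylcysteine and then exposed to compound across a concentration series. Viability was read by alamarBlue, and EC50 was taken from concentration-activity plots.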

[4] = AUC in mouse at 10 mg/kg, po; format: ADME, organism-based; details: in vivo
[5] = Permeability across basolateral to apical side in human Caco2 cells; format: ADME, cell-based; details: Caco-2
In short: (§2)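 Permeability was measured in a Caco-2 monolayer at pH 7.4 in both the apical-to-basolateral and basolateral-to-apical directions. Results are given as mean apparent permeability (Papp, 10⁻⁶ cm s⁻¹), and efflux ratio was derived from the two directions.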

[6] = Oral bioavailability in mouse at 10 mg/kg; format: ADME, organism-based; details: in vivo
[7] = Permeability across apical to basolateral side in human Caco2 cells; format: ADME, cell-based; details: Caco-2; in short: as §2
[8] = Tmax in mouse at 10 mg/kg, po; format: ADME, organism-based; details: in vivo
[9] = Half life in aqueous solution at pH 7.4; format: physicochemical
[10] = Half life in mouse hepatocytes; format: ADME, cell-based, Hepatocyte; in short: as §1
[11] = Volume of distribution at steady state in mouse at 1 mg/kg, iv; format: ADME, organism-based; details: in vivo, read-out: Vdss

SMILES | hepatocyte CLint [1] | AUC(0-inf) [2] | Activity [3] | AUC(0-inf) [4] | Papp B→A [5] | bioavailability [6] | Papp A→B [7] | Tmax [8] | half-life [9] | half-life [10] | Vd [11]
C/C1=C\CC[C@@]2(C)O[C@@H]2[C@H]2OC(=O)[C@@H](CN[C@@H](Cc3ccccc3)C(=O)O)[C@@H]2CC1 | 16 µL/min/1e6 cells | – | – | – | – | – | – | – | – | – | –
C/C1=C\CC[C@@]2(C)O[C@@H]2[C@H]2OC(=O)[C@@H](CN3CCC(c4cc(O)nc(C)n4)CC3)[C@@H]2CC1 | 22 µL/min/1e6 cells | 289 ng·h/mL | inactive | 1700 ng·h/mL | – | – | – | – | – | – | –
C/C1=C/CC[C@@]2(C)O[C@@H]2[C@H]2OC(=O)[C@@H](CN3CCCC3)[C@@H]2CC1 | 22 µL/min/1e6 cells | 80.5 ng·h/mL | – | 711 ng·h/mL | 16.2 ×10⁻⁶ cm/s | 95.8% | 15.9 ×10⁻⁶ cm/s | 0.5 h | > 2 h | 1.08 h | 11.6 L/kg
